Source: ChEMBL document CHEMBL3868624, “Design, synthesis, biological evaluation, and molecular modeling studies of chalcone-rivastigmine hybrids as cholinesterase inhibitors” (Bioorg Med Chem, 2017)
The source made the active and inactive calls. No cut-off for these calls is given here.

Key:
[1] = Cytotoxicity against human SH-SY5Y cells assessed as cell viability at 6.25 uM after 48 hrs by MTT assay relative to control; assay type: toxicity, cell-based; details: read-out: Activity
Method in brief: (§1)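 SH-SY5Y cells seeded at 5×10³ per well and grown 16-18 h, then exposed to 6.25, 12.5, 25, 50 or 100 µM compound for 48 h. MTT (2.5 mg/mL solution) was added for 4 h at 37 °C, 5% CO₂. Formazan was dissolved in DMSO and absorbance read at 490 nm. Viability is relative to control, mean ± SEM of experiments in triplicate.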

Cholinesterase [2] = molecular target: T1, Cholinesterase (Homo sapiens, UniProt P06276); experiment: Inhibition of human serum BChE using S-Butyrylthiocholine iodide as substrate preincubated for 15 mins followed by substrate addition by Ellman's method
T1 sequence (P06276 whole entry): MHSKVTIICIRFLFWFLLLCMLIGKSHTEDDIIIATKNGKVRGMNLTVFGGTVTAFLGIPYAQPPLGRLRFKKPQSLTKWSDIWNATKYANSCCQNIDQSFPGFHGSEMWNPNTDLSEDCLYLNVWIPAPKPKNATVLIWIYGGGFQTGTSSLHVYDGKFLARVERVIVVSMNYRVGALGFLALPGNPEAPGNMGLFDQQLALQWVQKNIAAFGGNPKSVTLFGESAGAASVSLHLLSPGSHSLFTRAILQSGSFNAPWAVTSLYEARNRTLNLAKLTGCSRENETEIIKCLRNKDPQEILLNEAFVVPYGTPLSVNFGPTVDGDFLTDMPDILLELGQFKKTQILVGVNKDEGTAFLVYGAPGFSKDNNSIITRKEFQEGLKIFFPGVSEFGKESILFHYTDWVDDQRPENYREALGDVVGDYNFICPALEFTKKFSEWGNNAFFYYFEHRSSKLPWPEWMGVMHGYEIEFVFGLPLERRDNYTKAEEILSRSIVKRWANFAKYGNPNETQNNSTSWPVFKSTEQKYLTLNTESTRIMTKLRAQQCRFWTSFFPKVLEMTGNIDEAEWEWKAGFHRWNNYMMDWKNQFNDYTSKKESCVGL
Method in brief: (§2)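 Ellman assay in phosphate buffer pH 8.0 (0.08 M Na₂HPO₄/0.02 M NaH₂PO₄). hAChE at 0.004 U/mL or hBChE at 0.002 U/mL was preincubated with compound for 15 min at 37 °C. DTNB and ATC (hAChE) or BTC (hBChE) were added, each 50 µM final. A412 was read over 5 min and inhibition set against no-compound wells. IC50 from a variable-slope fit, mean ± SD of three independent experiments.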

Cholinesterase [3] = molecular target: T1, Cholinesterase; experiment: Inhibition of human serum BChE using S-Butyrylthiocholine iodide as substrate at 10 uM preincubated for 15 mins followed by substrate addition by Ellman's method
[4] = Cytotoxicity against human SH-SY5Y cells assessed as cell viability at 12.5 uM after 48 hrs by MTT assay relative to control; assay type: toxicity, cell-based; details: read-out: Activity; method in brief: as §1
[5] = Cytotoxicity against human SH-SY5Y cells assessed as cell viability at 25 uM after 48 hrs by MTT assay relative to control; assay type: toxicity, cell-based; details: read-out: Activity; method in brief: as §1
[6] = Cytotoxicity against human SH-SY5Y cells assessed as cell viability at 50 uM after 48 hrs by MTT assay relative to control; assay type: toxicity, cell-based; details: read-out: Activity; method in brief: as §1
[7] = Cytotoxicity against human SH-SY5Y cells assessed as cell viability at 100 uM after 48 hrs by MTT assay relative to control; assay type: toxicity, cell-based; details: read-out: Activity; method in brief: as §1
SH-SY5Y = experiment: Antioxidant activity against t-BHP-induced oxidative stress in human SH-SY5Y cells assessed as inhibition of ROS production at 1 to 5 uM after 24 hrs by DCFH-DA probe based flow cytometric analysis; assay type: functional, cell-based
Method in brief: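 SH-SY5Y cells seeded at 5×10^4 per well, left 16-18 h, then exposed to compound for 24 h. Cells were washed in PBS and loaded with 5 μM DCFH-DA together with 100 μM t-BHP in PBS, 30 min at 37 °C, 5% CO2. After washing and resuspension, flow cytometry read ex 488/em 525 nm. Value reported as (FIsample−FIblank)/(FIcontrol−FIblank)×100%, untreated cells as control, curcumin as positive control.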

Acetylcholinesterase [8] = molecular target: T2, Acetylcholinesterase (Homo sapiens, UniProt P22303); experiment: Inhibition of human recombinant AChE using acetylthiocholine iodide as substrate preincubated for 15 mins followed by substrate addition by Ellman's method; method in brief: as §2
T2 sequence (P22303 whole entry): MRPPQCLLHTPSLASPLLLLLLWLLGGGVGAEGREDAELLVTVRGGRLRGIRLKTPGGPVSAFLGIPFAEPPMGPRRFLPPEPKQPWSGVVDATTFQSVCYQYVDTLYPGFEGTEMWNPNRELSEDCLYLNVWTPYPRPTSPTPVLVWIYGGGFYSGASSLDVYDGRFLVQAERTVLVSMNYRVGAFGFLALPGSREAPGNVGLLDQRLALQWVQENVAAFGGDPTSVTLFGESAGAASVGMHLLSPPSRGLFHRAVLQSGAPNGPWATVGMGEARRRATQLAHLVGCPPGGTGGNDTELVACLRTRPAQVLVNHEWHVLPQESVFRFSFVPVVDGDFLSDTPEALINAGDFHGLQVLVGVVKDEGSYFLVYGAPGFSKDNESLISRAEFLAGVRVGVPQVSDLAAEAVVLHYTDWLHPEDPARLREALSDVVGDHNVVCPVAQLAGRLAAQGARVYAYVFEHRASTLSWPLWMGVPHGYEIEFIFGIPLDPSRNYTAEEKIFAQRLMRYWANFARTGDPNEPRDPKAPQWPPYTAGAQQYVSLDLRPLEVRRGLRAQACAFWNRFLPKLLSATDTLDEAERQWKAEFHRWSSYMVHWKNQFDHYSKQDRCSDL

Acetylcholinesterase [9] = molecular target: T2, Acetylcholinesterase; experiment: Non-competitive inhibition of human recombinant AChE using acetylthiocholine iodide as substrate preincubated for 15 mins followed by substrate addition by Lineweaver-Burk plot analysis
Method in brief: (§3)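 For kinetics, hAChE (0.004 U/mL) or hBChE (0.002 U/mL) was preincubated 15 min at 37 °C with inhibitor at three concentrations spanning 100-900 nM. DTNB was then added, followed by ATC or BTC at six serial concentrations from 0.125 to 1 mM. A412 was read for 5 min at 1-min intervals. Km and Vmax came from Michaelis-Menten fits, and mechanism from Lineweaver-Burk plots.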

Cholinesterase [10] = molecular target: T1, Cholinesterase; experiment: Non-competitive inhibition of human serum BChE using S-Butyrylthiocholine iodide as substrate preincubated for 15 mins followed by substrate addition by Lineweaver-Burk plot analysis; method in brief: as §3

## CN(C)C(=O)Oc1cccc(/C=C/C(=O)c2cccc(O)c2)c1
[1]
  viability at 48 h, 6.25 µM: 85.9%
Cholinesterase [2]
  IC50: 1.91 µM
Cholinesterase [3]
  inhibition: > 50%
[4]
  viability at 48 h, 12.5 µM: 82.6%
[5]
  viability at 48 h, 25 µM: 57.1%
[6]
  viability at 48 h, 50 µM: 15.1%
[7]
  viability at 48 h, 100 µM: 1.03%

## CCN(C)C(=O)Oc1ccccc1C(=O)/C=C/c1ccc(O)cc1
[1]
  viability at 48 h, 6.25 µM: 86%
Cholinesterase [2]
  IC50: 4.37 to 5.97 µM
Cholinesterase [3]
  inhibition: > 50%
[4]
  viability at 48 h, 12.5 µM: 76.4%
[5]
  viability at 48 h, 25 µM: 64.7%
[6]
  viability at 48 h, 50 µM: 51.7%
[7]
  viability at 48 h, 100 µM: 52.2%

## CCN(C)C(=O)Oc1ccc(C(=O)/C=C/c2ccc(OC)cc2)cc1
[1]
  viability at 48 h, 6.25 µM: 95.5%
Cholinesterase [2]
  IC50: 7.36 µM
Cholinesterase [3]
  inhibition: > 50%
[4]
  viability at 48 h, 12.5 µM: 86.1%
[5]
  viability at 48 h, 25 µM: 83.2%
[6]
  viability at 48 h, 50 µM: 52.7%
[7]
  viability at 48 h, 100 µM: 0.22%

## COc1ccc(/C=C/C(=O)c2ccc(OC(=O)N(C)C)cc2)cc1
Cholinesterase [3]
  inhibition: < 50%

## CCN(C)C(=O)Oc1ccc(C(=O)/C=C/c2ccc(O)cc2)cc1
Cholinesterase [3]
  inhibition: < 50%

## CCN(C)C(=O)Oc1cccc(/C=C/C(=O)c2cccc(O)c2)c1
[1]
  viability at 48 h, 6.25 µM: 101%
Cholinesterase [2]
  IC50: 2.87 µM
Cholinesterase [3]
  inhibition: > 50%
[4]
  viability at 48 h, 12.5 µM: 88.2%
[5]
  viability at 48 h, 25 µM: 53%
[6]
  viability at 48 h, 50 µM: 11.2%
[7]
  viability at 48 h, 100 µM: 0.16%

## CN(C)C(=O)Oc1ccc(/C=C/C(=O)c2cccc(O)c2)cc1
Cholinesterase [3]
  inhibition: < 50%

## COc1cc(/C=C/C(=O)CC(=O)/C=C/c2ccc(O)c(OC)c2)ccc1O
SH-SY5Y
  inhibition: Active

## COc1ccc(/C=C/C(=O)c2cccc(OC(=O)N(C(C)C)C(C)C)c2)cc1
Cholinesterase [3]
  inhibition: < 50%

## CCN(C)C(=O)Oc1cc(OC(=O)N(C)CC)cc(C(=O)/C=C/c2ccc(O)cc2)c1
Cholinesterase [3]
  inhibition: < 50%

## CN(C)C(=O)Oc1cc(OC(=O)N(C)C)cc(C(=O)/C=C/c2ccc(O)cc2)c1
Cholinesterase [3]
  inhibition: < 50%

## CCN(C)C(=O)Oc1ccc(/C=C/C(=O)c2cccc(O)c2)cc1
[1]
  viability at 48 h, 6.25 µM: 96.1%
Cholinesterase [2]
  IC50: 5.6 µM
Cholinesterase [3]
  inhibition: > 50%
[4]
  viability at 48 h, 12.5 µM: 93.9%
[5]
  viability at 48 h, 25 µM: 67.1%
[6]
  viability at 48 h, 50 µM: 16.5%
[7]
  viability at 48 h, 100 µM: 0.81%

## CCN(CC)C(=O)Oc1cccc(C(=O)/C=C/c2ccc(OC)cc2)c1
Cholinesterase [3]
  inhibition: < 50%

## CCN(C)C(=O)Oc1cccc(/C=C/C(=O)c2ccc(O)cc2)c1
[1]
  viability at 48 h, 6.25 µM: 95.1%
Cholinesterase [2]
  IC50: 2.52 µM
Cholinesterase [3]
  inhibition: > 50%
[4]
  viability at 48 h, 12.5 µM: 88.7%
[5]
  viability at 48 h, 25 µM: 60.2%
[6]
  viability at 48 h, 50 µM: 16.6%
[7]
  viability at 48 h, 100 µM: 2.97%

## CN(C)C(=O)Oc1cccc(C(=O)/C=C/c2ccc(O)cc2)c1
Acetylcholinesterase [8]
  IC50: 0.87 µM
[1]
  viability at 48 h, 6.25 µM: 102%
Cholinesterase [2]
  IC50: 0.36 µM
Cholinesterase [3]
  inhibition: > 50%
Acetylcholinesterase [9]
  Ki: 0.52 µM
Cholinesterase [10]
  Ki: 0.16 µM
[4]
  viability at 48 h, 12.5 µM: 96.5 to 96.7%
[5]
  viability at 48 h, 25 µM: 94.6%
[6]
  viability at 48 h, 50 µM: 71.8%
[7]
  viability at 48 h, 100 µM: 48.3%

## CN(C)C(=O)Oc1ccccc1C(=O)/C=C/c1ccc(O)cc1
Cholinesterase [3]
  inhibition: < 50%

## CN(C)C(=O)Oc1ccc(/C=C/C(=O)c2ccc(O)cc2)cc1
[1]
  viability at 48 h, 6.25 µM: 100%
Cholinesterase [2]
  IC50: 4.48 µM
Cholinesterase [3]
  inhibition: > 50%
[4]
  viability at 48 h, 12.5 µM: 86.6%
[5]
  viability at 48 h, 25 µM: 60.4%
[6]
  viability at 48 h, 50 µM: 28.9%
[7]
  viability at 48 h, 100 µM: 13.1%

## CN(C)C(=O)Oc1cccc(/C=C/C(=O)c2ccc(O)cc2)c1
[1]
  viability at 48 h, 6.25 µM: 83.9%
Cholinesterase [2]
  IC50: 2.19 µM
Cholinesterase [3]
  inhibition: > 50%
[4]
  viability at 48 h, 12.5 µM: 69.9%
[5]
  viability at 48 h, 25 µM: 46.2%
[6]
  viability at 48 h, 50 µM: 11.2%
[7]
  viability at 48 h, 100 µM: 4.37%

## CCN(C)C(=O)Oc1cccc(C(=O)/C=C/c2ccc(OC)cc2)c1
[1]
  viability at 48 h, 6.25 µM: 101%
Cholinesterase [2]
  IC50: 3.93 µM
Cholinesterase [3]
  inhibition: > 50%
[4]
  viability at 48 h, 12.5 µM: 100%
[5]
  viability at 48 h, 25 µM: 85.1%
[6]
  viability at 48 h, 50 µM: 66.3%
[7]
  viability at 48 h, 100 µM: 0.63%

## CCN(C)C(=O)Oc1cccc(C(=O)/C=C/c2ccc(O)cc2)c1
[1]
  viability at 48 h, 6.25 µM: 96.2%
Cholinesterase [2]
  IC50: 4.37 µM
Cholinesterase [3]
  inhibition: > 50%
[4]
  viability at 48 h, 12.5 µM: 68%
[5]
  viability at 48 h, 25 µM: 49.2%
[6]
  viability at 48 h, 50 µM: 17.4%
[7]
  viability at 48 h, 100 µM: 5.42%

## CC(C)N(C(=O)Oc1cccc(C(=O)/C=C/c2ccc(O)cc2)c1)C(C)C
Cholinesterase [3]
  inhibition: < 50%

## CCN(C)C(=O)Oc1ccc(/C=C/C(=O)c2ccc(O)cc2)cc1
[1]
  viability at 48 h, 6.25 µM: 91.7%
Cholinesterase [2]
  IC50: 6.08 µM
Cholinesterase [3]
  inhibition: > 50%
[4]
  viability at 48 h, 12.5 µM: 80.8%
[5]
  viability at 48 h, 25 µM: 51.5%
[6]
  viability at 48 h, 50 µM: 22.4%
[7]
  viability at 48 h, 100 µM: 1.39%

## COc1ccc(/C=C/C(=O)c2cccc(OC(=O)N(C)C)c2)cc1
Acetylcholinesterase [8]
  IC50: 8.05 µM
[1]
  viability at 48 h, 6.25 µM: 101%
Cholinesterase [2]
  IC50: 3.37 µM
Cholinesterase [3]
  inhibition: > 50%
[4]
  viability at 48 h, 12.5 µM: 95.3%
[5]
  viability at 48 h, 25 µM: 74.3%
[6]
  viability at 48 h, 50 µM: 20%
[7]
  viability at 48 h, 100 µM: 0.67%

## CN(C)C(=O)Oc1ccc(C(=O)/C=C/c2ccc(O)cc2)cc1
Cholinesterase [3]
  inhibition: < 50%

## CCN(C)C(=O)Oc1cccc([C@H](C)N(C)C)c1 [RIVASTIGMINE]
[1]
  viability at 48 h, 6.25 µM: 98.5%
[4]
  viability at 48 h, 12.5 µM: 94.7%
[5]
  viability at 48 h, 25 µM: 86.6%
[6]
  viability at 48 h, 50 µM: 72.7%
[7]
  viability at 48 h, 100 µM: 56.4%

## CCN(CC)C(=O)Oc1cccc(C(=O)/C=C/c2ccc(O)cc2)c1
Cholinesterase [3]
  inhibition: < 50%

## COc1ccc(/C=C/C(=O)c2cccc(O)c2)cc1
Cholinesterase [3]
  inhibition: < 50%

## COc1ccc(/C=C/C(=O)c2ccc(O)cc2)cc1
Cholinesterase [3]
  inhibition: < 50%
